HIF activator: HIF pathway transcriptional activation | U2OS HRE-luciferase reporter, luminescence; normalized: DMSO 0%, desferrioxamine 100% | activation, % at 7.5 µM (by protocol) | 300,000 tested, 0.32% active | AID 1910;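 active means mean activation of at least 10% of the iron chelator positive control signal, with at least half of replicates also reaching 10%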
ARNT-TACC3 inh: disrupts binding between human ARNT and TACC3. inhibition, % at 9.99 µM. 390,000 tested, 0.66% active. Q9Y6A5. AlphaScreen His-ARNT PAS-B/GST-TACC3 binding, luminescence; TACC3 fragment carries E629A point mutation;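 active means mean inhibition of replicates at least 50% and at least half of replicates each reaching 50%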;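 further: 0% = complete ARNT plus TACC3 wells and 100% = ARNT alone without TACC3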
T cruzi repl: T. cruzi replication inhibition | T. cruzi beta-gal in NIH3T3, luminescence, 90 h | inhibition, % (test concentration not listed) | 300,000 tested, 1.4% active | AID 1885;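 active means mean inhibition across valid replicates above about 55%, limit read from the data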;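 further: signal also drops with host cell toxicity which is not excluded here; 0% = plate median of DMSO wells and 100% = zero luminescence signal; higher percent means less beta-gal luminescence so fewer parasites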
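compound dosing = single 50 nL compound addition per well in DMSO | material = NIH/3T3 host cells with β-galactosidase reporter T. cruzi | input = 5,000 host fibroblasts per well | timing = ≥90 h infection period, 3 h prior cell attachment | read-out basis = percent inhibition of parasite-derived β-gal signal | detection = GalScreen β-gal luminescence, detergent lysis, 60 min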
AI-2 QS modul: modulators of Vibrio harveyi AI-2 quorum sensing system. Vibrio harveyi JMH597 AI-2 luminescence/OD600 ratio, 9 h; active compounds read low; strain lacks LuxN and CqsS sensors; 0 = neutral-control median. activity change, % at 7.5 µM. 300,000 tested, 0.4% active. AID 2094; in the data active means activity change below about -75%, passing the limit was not always enough;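 further: luminescence divided by OD600 gain over 9 h not by final OD600 alone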
An asterisk follows results filed as active; ? = inconclusive; nt = no result shown; + = active, no number. Shown are actives, neighbours in structure and some others; about 2% of the full set was active somewhere.

SMILES | HIF activator | ARNT-TACC3 inh | T cruzi repl | AI-2 QS modul
CCN(CC)CCSc1nnc2c3ccccc3n(Cc3ccccc3)c2n1 | 0 | 11 | 69* | 13
C[C@@H]1CCCCO[C@H](CN(C)Cc2ccc(C(F)(F)F)cc2)[C@H](C)CN([C@H](C)CO)C(=O)c2cc(NS(=O)(=O)c3ccc(F)cc3)ccc2O1 | nt | -8 | nt | nt
CCCCCCCCC[n+]1cccc2c3ccccc3ccc21 | 2 | -9 | 59* | 1
COc1cc(CNCCc2ccccc2F)ccc1OCC(=O)N1CCCCC1 | 0 | -1 | 62* | 31
CO[C@@H](CN(C)Cc1nccs1)[C@H](C)CN([C@H](C)CO)S(=O)(=O)c1ccc(C)cc1 | nt | -5 | nt | nt
Cc1ccc2nc(N/C(N)=N/S(=O)(=O)c3ccc([N+](=O)[O-])cc3)nc(C)c2c1 | 0 | -4 | 58* | 3
CCNC(=O)C[C@@H]1CC[C@@H]2[C@@H](COc3ccc(NC(=O)c4ccccc4)cc3C(=O)N2C)O1 | nt | 1 | nt | nt
O=C(O)c1ccc(N/N=C/C=C/c2ccccc2[N+](=O)[O-])cc1 | 1 | 4 | -4 | -70
Cc1[nH]n(-c2ccccc2)c(=O)c1CCO | 0 | 1 | 7 | 30
Oc1ccc(/C=N/Nc2cc(N3CCCC3)nc(N3CCCC3)n2)cc1 | 0 | -2 | 53 | 32
NC(=S)NN=Cc1ccc(-c2ccc(S(=O)(=O)Nc3ncccn3)cc2)o1 | nt | 17 | nt | nt
O=C(Nc1cccnc1)c1cc(-c2ccccc2)on1 | -1 | -3 | -14 | -2
Cc1ccc(Oc2coc3cc(O)ccc3c2=O)cc1 | 0 | -7 | -6 | -94*
O=S(=O)(N[C@@H]1CC[C@H](CCn2cc(-c3cccc(F)c3)nn2)O[C@@H]1CO)c1ccccc1 | nt | 8 | nt | nt
COCCn1nnnc1C(c1ccc(OC)c(OC)c1)N1CCN(c2nc3ccccc3s2)CC1 (stereo not given) | 0 | 0 | 6 | 22
CNC[C@H]1OCCCC[C@@H](C)Oc2ccc(NC(=O)NC(C)C)cc2C(=O)N([C@@H](C)CO)C[C@H]1C | nt | 2 | nt | nt
Cc1ccc(S(=O)(=O)N(C(=N)N)c2nc(N(C)C)nc(N(C)C)n2)cc1 | -1 | nt | 55* | 40
O=C(NCc1cccs1)Nc1cccc(Cl)c1 | -5 | 4 | -1 | -91*
COc1ccccc1CNC(=O)C[C@@H]1C=C[C@@H](NC(C)=O)[C@@H](CO)O1 | nt | 0 | nt | nt
Cc1ccc(S(=O)(=O)Nc2cccc3c2O[C@H](CN(C)C(=O)Nc2ccccc2)[C@@H](C)CN([C@@H](C)CO)C3=O)cc1 | nt | -7 | nt | nt
Oc1ccccc1/C=N/Nc1cccc2cccnc12 | 2 | 18 | 10 | 2
Cc1onc(-c2cccc(Cl)c2Cl)c1C(=O)O/N=C(\N)c1ccc([N+](=O)[O-])o1 | 1 | -3 | 78* | -29
C[C@@H]1CN([C@@H](C)CO)C(=O)c2cc(NS(=O)(=O)c3ccc(Cl)cc3)ccc2O[C@@H]1CN(C)S(=O)(=O)c1ccc(Cl)cc1 | nt | -4 | nt | nt
Cc1cc(C)n(CC(=O)N/N=C/c2ccc([N+](=O)[O-])s2)n1 | 0 | nt | 59* | 14
O=C(CNC(=O)c1ccccc1)N/N=C/c1ccc([N+](=O)[O-])s1 | 0 | 4 | 76* | -8
SMILES | HIF activator | ARNT-TACC3 inh | T cruzi repl | AI-2 QS modul
CC1(OC(=O)c2cccs2)C(=O)C=C2C=C(C3CC3)OC=C2C1=O (stereo not given) | 112* | 8 | -18 | 30
CC(=O)Nc1ccc(NC(=O)CSc2ccccn2)cc1 | 1 | nt | -29 | 25
CN1CCN(C(=O)C[C@@H]2CC[C@@H]3[C@H](COC[C@H](O)CN3C(=O)C3CCOCC3)O2)CC1 | nt | -8 | nt | nt
CN(C)CCCn1c(SCC(=O)N2c3ccccc3Sc3ccccc32)nc2ccccc2c1=O | 0 | 24 | 58* | -3
N#Cc1cnn(-c2ccccc2)c1N | 0 | -9 | 0 | 24
CC(C)NC(=O)Nc1cccc2c1O[C@@H](CN(C)Cc1ccc(C(=O)O)cc1)[C@H](C)CN([C@H](C)CO)C2=O | nt | 5 | nt | nt
CCOC(=O)c1c(NC(=O)CN2C(=O)NC3(CCCCC3)C2=O)sc(C)c1-c1ccc(C)cc1 | 1 | nt | 25 | 5
O=C(C1CCOCC1)N1[C@H](CO)[C@H]2c3ccccc3NC[C@H]21 | nt | 5 | nt | nt
COc1ccc2cc1Oc1ccc(cc1)CC1c3c(cc(OC)c4c3Oc3cc5c(cc3O4)CCNC5C2)CCN1C (stereo not given) | -1 | 16 | 66* | 33
O=C(NCC[C@H]1CC[C@@H](NC(=O)c2cnccn2)[C@H](CO)O1)Nc1ccc(F)cc1 | nt | -16 | nt | nt
Cc1cc(N/N=C/c2ccc(O)cc2O)nc(-c2ccccc2O)n1 | 21* | -7 | 60* | ?
CCCn1c(NC(=O)c2ccc(C)cc2)nc2ccccc21 | 3 | -3 | 39 | 28
C(=N\Nc1nc2ccccc2[nH]1)/c1ccccn1 | 4 | nt | 69* | 9
CCOc1ccc(S(=O)(=O)c2c[nH]c3ccccc3c2=O)cc1 | 1 | -11 | 5 | -85*
c1ccc(-c2c(-c3ccccc3)n(Cc3ccco3)c3ncnc(NCCCn4ccnc4)c23)cc1 | 0 | 16 | 47 | 9
C[C@H]1CN([C@@H](C)CO)C(=O)Cc2cc(NC(=O)Nc3ccccc3)ccc2O[C@H]1CN(C)CC1CCCCC1 | nt | 4 | nt | nt
COc1cccc(S(=O)(=O)N[C@@H]2CC[C@@H](CC(=O)NC3Cc4ccccc4C3)O[C@H]2CO)c1 | nt | -18 | nt | nt
C=CCNC(=S)N1N=C(c2ccco2)CC1c1ccco1 (stereo not given) | nt | + | nt | nt
CCCC(=O)NC(NC(=S)Nc1ccc(S(N)(=O)=O)cc1)C(Cl)(Cl)Cl (stereo not given) | 1 | 28* | -9 | 14
On1ccccc1=S | nt | + | nt | nt
COc1ccccc1NS(=O)(=O)c1cc(NC(=O)C2CCC2)ccc1N1CCCCC1 | 0 | -2 | 57* | 6
COc1cc2nc(N3CCN(c4cc(C)ccc4C)CC3)nc(N)c2cc1OC | -5 | -2 | 56* | 51
Nc1cc(Cl)nc(N/N=C/c2c(O)ccc3ccccc23)n1 | 13* | 0 | 8 | 35
Cc1ccc(-c2nnc(Nc3ccc(CC(N)=O)cc3)c3ccccc23)cc1 | 0 | -14 | 60* | 9
O=C(CCCc1ccccc1)Nc1ccccn1 | 15* | -7 | 5 | 5
COc1ccc(-c2cn(CC[C@H]3CC[C@H](NC(=O)CCN4CCCCC4)[C@@H](CO)O3)nn2)cc1 | nt | 2 | nt | nt

Screening results (PubChem BioAssay)
